The values that follow come from ChEMBL document CHEMBL3576840, “Helical Antimicrobial Sulfono-γ-AApeptides” (J Med Chem, 2015).

In brackets after ≈: the same amount, converted by molar mass. Activity calls are given as the source filed them. No cut-off for these calls is given here. Residues, ends and D or L forms follow the SMILES beside them.

The subject of data set [1] is Escherichia. Nature of the data set: Antimicrobial activity against Escherichia ATCC 25922 after 16 hrs. It counts as functional. The settings on record: ATCC 25922, 16 h. The method, boiled down: (§1)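 Broth microdilution: overnight cultures were reinoculated at 1:100, grown to mid-log phase, and diluted to 1 × 10^6 CFU/mL. Cells were mixed 1:1 with serial dilutions […] and incubated 16 h at 37 °C, then read at 600 nm. MIC is the lowest concentration with no growth. Repeated multiple times, in duplicate.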

Data set [2] relates to Escherichia. Put plainly: Bactericidal activity against Escherichia ATCC 25922 at 25 and 50 ug/ml measured after 1 hr by colony count based time-kill assay. In kind it is functional, organism-based. The method, boiled down:
(§2)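 Time-kill: MRSA and E. coli were grown to mid-log phase in TSB and diluted to 10^6 CFU/mL. Suspensions were exposed to several compound concentrations for 10 min, 30 min, 1 h and 2 h. Samples were diluted 10^2–10^4-fold, plated on TSB agar and incubated overnight at 37 °C. Colonies were counted and plotted against exposure time. Three repeats.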

Data set [3] can be described thus: Stability in presence of 0.1 mg/ml pronase in 100 mM pH 7.8 ammonium bicarbonate buffer at 37 degC assessed as compound degradation after 18 hrs by HPLC method. The settings on record: pH 7.8, 18 h. In kind it is physicochemical. In outline: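 Compound or control peptide AcVQIVYK (1 mg/mL) was incubated 18 h at 37 °C with Pronase in ammonium bicarbonate. Mixtures were dried by speed-vac at 60 °C, redissolved in water and run on analytical RP-HPLC: 5–100% acetonitrile/0.1% TFA gradient over 40 min at 1 mL/min.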

The test system of a further data set is N2a. Put plainly: Cytotoxicity against mouse N2a cells assessed as cell viability after 36 hrs by MTT assay.
The test system of data set [4] is Staphylococcus aureus. Nature of the data set: Bactericidal activity against methicillin-resistant Staphylococcus aureus ATCC 33592 at 12.5 to 50 ug/ml measured after 30 mins by colony count based time-kill assay. In kind it is functional, organism-based. The method, boiled down: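 Time-kill: MRSA grown to mid-log in TSB, diluted to 10^6 CFU/mL, exposed to compound at several multiples of MIC for 10 min, 30 min, 1 h and 2 h; samples diluted 10^2–10^4-fold, plated on TSB agar, colonies counted after overnight 37 °C; viability plotted against time; three repeats.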

A further data set has as its system Enterococcus faecalis. Put plainly: Antimicrobial activity against Enterococcus faecalis ATCC 700802 after 16 hrs. Conditions: ATCC 700802, 16 h. It counts as functional. In outline: as §1
Data set [5] has as its system Staphylococcus epidermidis. Put plainly: Antimicrobial activity against methicillin-resistant Staphylococcus epidermidis RP62A after 16 hrs. It counts as functional.
The subject of data set [6] is Staphylococcus aureus. Nature of the data set: Antimicrobial activity against methicillin-resistant Staphylococcus aureus ATCC 33592 after 16 hrs. It counts as functional. The settings on record: ATCC 33592, 16 h.
Data set [7] relates to Escherichia. Put plainly: Induction of cell aggregation of Escherichia ATCC 25922 at 10 ug/ml incubated for 2 hrs by DAPI and propidium iodide staining based fluorescence microscopy. It counts as functional, organism-based. In outline:
(§3)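 Mid-log bacteria were incubated with 10 μg/mL compound for 2 h at 37 °C, pelleted at 5000 g and washed. Staining used PI (5 μg/mL) then DAPI (10 μg/mL), 15 min on ice. Imaged by fluorescence microscopy with a 100× oil objective; untreated bacteria served as controls.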

The subject of another data set is Pseudomonas aeruginosa. Put plainly: Antimicrobial activity against Pseudomonas aeruginosa ATCC 27853 after 16 hrs. In kind it is functional. The settings on record: ATCC 27853, 16 h. The method, boiled down: as §1
A short description of data set [8]: Induction of hemolysis in human RBCs incubated for 1 hr. In kind it is cell-based, Erythrocyte. The settings on record: red blood cells. In outline:
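Fresh K2EDTA human RBCs were washed in PBS until the supernatant was clear and diluted to a 5% v/v suspension. This was mixed with equal volumes of compound dilutions for 1 h at 37 °C, centrifuged, and supernatant absorbance read at 360 nm. Hemolysis was normalized between PBS (0%) and 2% Triton X-100 (100%) controls. At least three repeats, in duplicate.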

The test system of data set [9] is Staphylococcus aureus. Nature of the data set: Induction of membrane disruption in methicillin-resistant Staphylococcus aureus ATCC 33592 at 10 ug/ml incubated for 2 hrs by DAPI and propidium iodide staining based fluorescence microscopy. In kind it is functional, organism-based. In outline: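 Mid-log bacteria treated with compound (10 μg/mL) at 37 °C for 2 h, pelleted, washed, stained with PI (5 μg/mL) then DAPI (10 μg/mL) for 15 min on ice; untreated cells as control; imaged by fluorescence microscopy under 100× oil immersion; PI uptake taken as membrane damage; three repeats.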

In data set [10] the test system is Escherichia. Nature of the data set: Bactericidal activity against Escherichia ATCC 25922 assessed as reduction bacterial colony count at 25 ug/ml measured after 10 mins to 2 hrs by colony count based time-kill assay. It counts as functional. In outline:
as §2

In data set [11] the test system is Escherichia. Put plainly: Induction of membrane disruption in Escherichia ATCC 25922 at 10 ug/ml incubated for 2 hrs by DAPI and propidium iodide staining based fluorescence microscopy. In kind it is functional, organism-based. The method, boiled down: as §3

Regarding `NCCCC[C@@H](CN(CC(N)=O)S(=O)(=O)CCN)NC(=O)CN(C[C@H](Cc1ccccc1)NC(=O)CN(C[C@H](Cc1ccccc1)NC(=O)CN(C[C@H](Cc1ccccc1)NC(=O)CN(C[C@H](CCCCN)NC(=O)CN(C[C@H](Cc1ccccc1)NC(=O)CN(C[C@H](Cc1ccccc1)NC(=O)CN(C[C@@H](N)Cc1ccccc1)S(=O)(=O)Cc1ccccc1)S(=O)(=O)CCN)S(=O)(=O)Cc1ccccc1)S(=O)(=O)CCN)S(=O)(=O)Cc1ccccc1)S(=O)(=O)CCN)S(=O)(=O)Cc1ccccc1`, the minimum inhibitory concentration (MIC) against Escherichia [1] was determined as 4 µg/mL (≈ 1.57 µM); in the data set on Enterococcus faecalis, 2 µg/mL (≈ 0.785 µM); in [5] it was 2 µg/mL (≈ 0.785 µM); against Staphylococcus aureus [6], 2 µg/mL (≈ 0.785 µM); against Pseudomonas aeruginosa it was 4 µg/mL (≈ 1.57 µM). The result in the data set on Escherichia [2], in the data set on Staphylococcus aureus [4], with Escherichia [7], with Staphylococcus aureus [9] and in the data set with Escherichia [11] was Active. In addition, the Stability result in data set [3] is “Stable”. Further, the EC50 in the data set with N2a was 120 µg/mL (≈ 47.1 µM). In data set [8], the 50% haemolytic concentration (HC50) at 1 h stood at 100 µg/mL. The Activity in the data set with Escherichia [10] is recorded as 1 ×10⁵ CFU/ml.
As for `CC(=O)N[C@@H](Cc1ccccc1)CN(CC(=O)N[C@@H](Cc1ccccc1)CN(CC(=O)N[C@@H](Cc1ccccc1)CN(CC(=O)N[C@@H](CCCCN)CN(CC(=O)N[C@@H](Cc1ccccc1)CN(CC(=O)N[C@@H](Cc1ccccc1)CN(CC(=O)N[C@@H](Cc1ccccc1)CN(CC(=O)N[C@@H](CCCCN)CN(CC(N)=O)S(=O)(=O)CCN)S(=O)(=O)Cc1ccccc1)S(=O)(=O)CCN)S(=O)(=O)Cc1ccccc1)S(=O)(=O)CCN)S(=O)(=O)Cc1ccccc1)S(=O)(=O)CCN)S(=O)(=O)Cc1ccccc1`, the MIC with Escherichia [1] was found to be 4 µg/mL (≈ 1.55 µM); with Enterococcus faecalis, 2 µg/mL (≈ 0.773 µM); in data set [5], 2 µg/mL (≈ 0.773 µM); in the data set on Staphylococcus aureus [6], 4 µg/mL (≈ 1.55 µM); against Pseudomonas aeruginosa, 6 µg/mL (≈ 2.32 µM). Further, the EC50 in the data set with N2a was found to be 80 µg/mL (≈ 30.9 µM). The HC50 at 1 h in [8] is 75 µg/mL.
On to `CC[C@H](C)[C@H](NC(=O)[C@H](CCC(N)=O)NC(=O)[C@@H](NC(C)=O)C(C)C)C(=O)N[C@H](C(=O)N[C@@H](Cc1ccc(O)cc1)C(=O)N[C@@H](CCCCN)C(=O)O)C(C)C` (Ac-VQIVYK-OH), for which the Stability result in data set [3] is listed as “Unstable”.

By MIC is commonly meant the least concentration at which growth counts as inhibited. Low values mean a more susceptible organism, high ones a less susceptible organism. What is called EC50 is the concentration giving half of the maximal effect. For orientation: HC50 means the concentration that lyses half of the red blood cells.
